Data from ChEMBL document CHEMBL1806443, “Novel imidazo[4,5-b]pyridine and triaza-benzo[c]fluorene derivatives: synthesis, antiproliferative activity and DNA binding studies” (Eur J Med Chem, 2011).
Activity calls are given as the source filed them. The calls are words filed in the database; no cut-off is given here.

Legend:
SK-BR-3 = experiment: Cytostatic activity against human SKBR3 cells at 1 to 10 uM after 72 hrs by MTT assay; assay type: functional, cell-based
How it was run: (§1)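 Monolayers in DMEM with 10% FBS, 2 mM L-glutamine, penicillin and streptomycin (37 °C, 5% CO2) were seeded at 3000–6000 cells/well on day 0. Five 10-fold dilutions (0.01–100 µM) were added, followed by 72-h incubation and MTT read-out. Absorbances were converted to percentage growth by the NIH formulae. Each point was run in quadruplicate in three experiments; ANOVA with Tukey test.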

SW-620 [1] = experiment: Cell cycle arrest in human SW620 cells assessed as accumulation at G2/M phase at 5 uM after 48 hrs by propidium iodide staining based flow cytometeric analysis (reference value: 16.1 +/- 0.9%); assay type: functional
SW-620 [2] = experiment: Cell cycle arrest in human SW620 cells assessed as accumulation at subG1 phase at 5 uM after 48 hrs by propidium iodide staining based flow cytometeric analysis (reference value: 29.1 +/- 1.1%); assay type: functional
How it was run: (§2)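 Cells seeded at 3 × 10^4 per well and treated 24 h later with 1, 5 or 10 µM for 24 and 48 h. Adherent and floating cells were pooled, washed in PBS and fixed in 70% ethanol. They were then stained with propidium iodide 10 µg/mL plus RNase A 0.2 µg/mL. Flow cytometry counted 10000 events; each point was run in triplicate; significance was taken at p < 0.05.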

MIA PaCa-2 [3] = experiment: Cell cycle arrest in human MIAPaCa2 cells assessed as accumulation at G2/M phase at 10 uM after 48 hrs by propidium iodide staining based flow cytometeric analysis (reference value: 14.3 +/- 1.8%); assay type: functional
SW-620 [4] = experiment: Cell cycle arrest in human SW620 cells assessed as accumulation at S phase at 10 uM after 48 hrs by propidium iodide staining based flow cytometeric analysis (reference value: 31.9 +/- 1%); assay type: functional
MIA PaCa-2 [5] = experiment: Cell cycle arrest in human MIAPaCa2 cells assessed as accumulation at subG1 phase at 10 uM after 48 hrs by propidium iodide staining based flow cytometeric analysis (reference value: 46.8 +/- 0.7%); assay type: functional
SW-620 [6] = experiment: Cell cycle arrest in human SW620 cells assessed as accumulation at subG1 phase at 5 uM after 24 hrs by propidium iodide staining based flow cytometeric analysis (reference value: 18 +/- 1%); assay type: functional; how it was run: as §2
SW-620 [7] = experiment: Cell cycle arrest in human SW620 cells assessed as accumulation at S phase at 1 uM after 24 hrs by propidium iodide staining based flow cytometeric analysis (reference value: 48.4 +/- 1.4%); assay type: functional
Nucleic Acid [8] = experiment: Binding affinity to calf thymus DNA assessed as hypochromic changes at 364 nm wavelength by UV-Vis spectrophotometric titrations; assay type: nucleic-acid assay; conditions: Bos taurus
How it was run: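 UV/Vis titration: aliquots of ct-DNA (concentration as phosphate) added to compound solution in sodium cacodylate buffer pH 7.0, I = 0.05 mol dm^-3, 1 cm quartz cuvettes. Hypochromism followed at band maxima. Compound absorbance linear up to 2.0 × 10^-5 mol dm^-3. Binding data fitted by the Scatchard equation.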

MIA PaCa-2 [9] = experiment: Cell cycle arrest in human MIAPaCa2 cells assessed as accumulation at S phase at 1 uM after 24 hrs by propidium iodide staining based flow cytometeric analysis (reference value: 29.2 +/- 4.2%); assay type: functional
SW-620 [10] = experiment: Cell cycle arrest in human SW620 cells assessed as accumulation at G1 phase at 10 uM after 24 hrs by propidium iodide staining based flow cytometeric analysis (reference value: 29.3 +/- 1.5%); assay type: functional
MCF7 = experiment: Antiproliferative activity against human MCF7 cells at 0.1 to 10 uM after 72 hrs by MTT assay; assay type: functional, cell-based
How it was run: (§3)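 Monolayer cells in DMEM with 10% FBS, 2 mM L-glutamine, penicillin and streptomycin at 37 °C, 5% CO2. Seeded at 3000-6000 cells/well by doubling time on day 0. Five 10-fold dilutions (0.01–100 µM) were added and incubated 72 h. MTT read-out, converted to percentage growth. IC50 by linear regression between bracketing concentrations. Quadruplicate points, three independent experiments, ANOVA/Tukey p<0.05.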

SW-620 [11] = experiment: Cell cycle arrest in human SW620 cells assessed as accumulation at G2/M phase at 10 uM after 24 hrs by propidium iodide staining based flow cytometeric analysis (reference value: 22.3 +/- 2.9%); assay type: functional
Nucleic Acid [12] = experiment: Binding affinity to calf thymus DNA assessed as change in melting temperature at compound to polynucleotide ratio of 0.2 by UV-VIS spectroscopic analysis; assay type: nucleic-acid assay; conditions: Bos taurus
How it was run: (§4)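 ct-DNA alone or with compound at set r = [compound]/[polynucleotide], in cacodylate buffer pH 7.0, I = 0.05 mol dm^-3. Absorbance at 260 nm followed against temperature, ligand absorbance subtracted, curves normalized. Tm is the transition midpoint, from the first-derivative maximum or by tangent method. ΔTm = Tm(complex) − Tm(free DNA), mean of ≥2 runs, error ±0.5 °C.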

Nucleic Acid [13] = experiment: Binding affinity to calf thymus DNA assessed as change in melting temperature at compound to polynucleotide ratio of 0.5 by UV-VIS spectroscopic analysis; assay type: nucleic-acid assay; conditions: Bos taurus; how it was run: as §4
MIA PaCa-2 [14] = experiment: Antiproliferative activity against human MIAPaCa2 cells at 0.1 to 10 uM after 72 hrs by MTT assay; assay type: functional, cell-based; how it was run: as §3
SW-620 [15] = experiment: Cell cycle arrest in human SW620 cells assessed as accumulation at S phase at 5 uM after 24 hrs by propidium iodide staining based flow cytometeric analysis (reference value: 48.4 +/- 1.4%); assay type: functional
HEp-2 = experiment: Cytostatic activity against human Hep2 cells at 1 to 10 uM after 72 hrs by MTT assay; assay type: functional, cell-based; how it was run: as §1
Nucleic Acid [16] = experiment: Binding affinity to calf thymus DNA assessed as UV/Vis spectral change at compound to DNA ratio of 0.44 by UV/Vis titrations; conditions: Bos taurus
Nucleic Acid [17] = experiment: Binding affinity to calf thymus DNA assessed as fluorescence quenching at compound to DNA ratio of < 0.1 by fluorimetric titrations; assay type: nucleic-acid assay; conditions: Bos taurus
How it was run: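 Fluorimetric titration: portions of ct-DNA (sonicated, filtered, concentration as phosphate) added to compound in cacodylate buffer pH 7.0, I = 0.05 mol dm^-3. Emission 350–600 nm, sample absorbance <0.05 at excitation, mostly DNA excess (r < 0.1). Ks and n = [bound compound]/[DNA phosphate] by non-linear least-squares Scatchard fitting.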

SW-620 [18] = experiment: Antiproliferative activity against human SW620 cells at 0.1 to 10 uM after 72 hrs by MTT assay; assay type: functional, cell-based; how it was run: as §3
HeLa = experiment: Antiproliferative activity against human HeLa cells after 72 hrs by MTT assay; assay type: functional, cell-based; conditions: Homo sapiens, HeLa, 72 h; how it was run: as §3
MIA PaCa-2 [19] = experiment: Cell cycle arrest in human MIAPaCa2 cells assessed as accumulation at G1 phase at 5 uM after 24 hrs by propidium iodide staining based flow cytometeric analysis (reference value: 51.2 +/- 2.7%); assay type: functional
SW-620 [20] = experiment: Cell cycle arrest in human SW620 cells assessed as accumulation at S phase at 5 uM after 48 hrs by propidium iodide staining based flow cytometeric analysis (reference value: 31.9 +/- 1%); assay type: functional
MIA PaCa-2 [21] = experiment: Cell cycle arrest in human MIAPaCa2 cells assessed as accumulation at G2/M phase at 5 uM after 24 hrs by propidium iodide staining based flow cytometeric analysis (reference value: 19.5 +/- 3.9%); assay type: functional

Cl.c1cnc2nc3ccc4ccc(C5=NCCN5)cc4n3c2c1
Activity (SK-BR-3): Active | Activity (SW-620 [1]): 1.5% | Activity (SW-620 [2]): 47.6% | Activity (MIA PaCa-2 [3]): 16.9% | Activity (SW-620 [4]): 41.8% | Activity (MIA PaCa-2 [5]): 39.3% | Activity (SW-620 [6]): 24.4% | Activity (SW-620 [7]): 27.2% | Activity (Nucleic Acid [8]): 35% | Activity (MIA PaCa-2 [9]): 37.4% | Activity (SW-620 [10]): 33.7% | Activity (MCF7): Active | Activity (SW-620 [11]): 19.2% | ΔTm (Nucleic Acid [12]): 5.1 °C | ΔTm (Nucleic Acid [13]): 8.4 °C | Activity (MIA PaCa-2 [14]): Active | Activity (SW-620 [15]): 11.8% | Activity (HEp-2): Active | log Ks (Nucleic Acid [16]): 5.4 | Activity (Nucleic Acid [17]): Active | Activity (SW-620 [18]): Active | IC50 (HeLa): 410 nM | Activity (MIA PaCa-2 [19]): 22.4% | Activity (SW-620 [20]): 7.5% | Activity (MIA PaCa-2 [21]): 18.3%
